“And” between values parts separate entries of the source, which are not always exact repeats. Equal values may be shown once.
Columns and labels:
Format in all cases: functional
MDA-MB-435 = experiment: Antitumor activity against human MDA-MB-435 cells; settings: for TGI: read-out: pTGI (converted)
Procedure, shortened: (§1)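 Run by the NCI in its in vitro disease-oriented screen of about 60 human tumour cell lines. For each line it reports pGI50 (50% net growth inhibition), pTGI (total growth inhibition) and pLC50 (50% net cell death), each as –log molar concentration. Where an effect was not reached within the tested range, the highest tested concentration was used.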

NCI-H226 = experiment: Antitumor activity against human NCI-H226 cells; settings: for TGI: read-out: pTGI (converted); procedure, shortened: as §1
SF-539 = experiment: Antitumor activity against human SF539 cells; settings: for TGI: read-out: pTGI (converted); procedure, shortened: as §1
UACC-257 = experiment: Antitumor activity against human UACC257 cells; settings: for TGI: read-out: pTGI (converted)
Procedure, shortened: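 NCI 60-cell-line screen. Parameters were GI50 (50% net growth inhibition), TGI and LC50, each reported as –log molar concentration. Where an effect was not reached within the tested range, the highest tested concentration was used in the calculation.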

IGROV-1 = experiment: Antitumor activity against human IGROV1 cells; settings: for CC50: read-out: Log LC50 (the source's name) (converted); for TGI: read-out: pTGI (converted); procedure, shortened: as §1
SNB-19 = experiment: Antitumor activity against human SNB19 cells; settings: for CC50: read-out: Log LC50 (the source's name) (converted); for TGI: read-out: pTGI (converted); procedure, shortened: as §1
MCF7 = experiment: Growth inhibition of human multidrug-resistant MCF7 cells after 72 hrs by MTT assay; settings: MCF7, 72 h
Procedure, shortened: (§2)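 Growth inhibition by MTT after 72 h incubation. Resistant sublines: LoVoDoxo and MCF-7 MDR were kept in 0.1 µg/mL doxorubicin; CEMVbl-100 was selected against vinblastine. GI50 given as mean ± SEM of three independent experiments. Resistance index is resistant-line GI50 over parental GI50.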

OVCAR-5 = experiment: Antitumor activity against human OVCAR5 cells; settings: for TGI: read-out: pTGI (converted); procedure, shortened: as §1
CCRF-CEM [1] = experiment: Antitumor activity against human CCRF-CEM cells; settings: for TGI: read-out: pTGI (converted); procedure, shortened: as §1
MOLT-4 = experiment: Antitumor activity against human MOLT4 cells; settings: for TGI: read-out: pTGI (converted); procedure, shortened: as §1
DU-145 = experiment: Antitumor activity against human DU145 cells; settings: for CC50: read-out: Log LC50 (the source's name) (converted); procedure, shortened: as §1
COLO 205 = experiment: Antitumor activity against human COLO205 cells; settings: for TGI: read-out: pTGI (converted); procedure, shortened: as §1
SK-MEL-28 = experiment: Antitumor activity against human SKMEL28 cells; settings: for CC50: read-out: Log LC50 (the source's name) (converted); for TGI: read-out: pTGI (converted); procedure, shortened: as §1
[2] = Antitumor activity against human NCI-H322 cells; settings: for TGI: read-out: pTGI (converted); procedure, shortened: as §1
HCC 2998 = experiment: Antitumor activity against human HCC2998 cells; settings: for TGI: read-out: pTGI (converted); procedure, shortened: as §1
SK-MEL-5 = experiment: Antitumor activity against human SKMEL5 cells; settings: for TGI: read-out: pTGI (converted); procedure, shortened: as §1
SNB-75 = experiment: Antitumor activity against human SNB75 cells; settings: Homo sapiens, SNB-75; for TGI: read-out: pTGI (converted); procedure, shortened: as §1
HOP-92 = experiment: Antitumor activity against human HOP92 cells; settings: for TGI: read-out: pTGI (converted); procedure, shortened: as §1
CCRF-CEM [3] = experiment: Resistance index, Ratio of GI50 for human vinblastine-resistant CEM cells to GI50 for human CEM cells
OVCAR-3 = experiment: Antitumor activity against human OVCAR-3 cells; settings: for TGI: read-out: pTGI (converted); procedure, shortened: as §1
NCI-H460 [4] = experiment: Antitumor activity against human NCI-H460 cells; settings: for CC50: read-out: Log LC50 (the source's name) (converted); for TGI: read-out: pTGI (converted); procedure, shortened: as §1
Malme-3M = experiment: Antitumor activity against human MALME3M cells; settings: for CC50: read-out: Log LC50 (the source's name) (converted); for TGI: read-out: pTGI (converted); procedure, shortened: as §1
NCI-H460 [5] = experiment: Cell viability against human NCI-H460 cells at 10 uM
CCRF-CEM [6] = experiment: Growth inhibition of human vinblastine-resistant CEM cells after 72 hrs by MTT assay; procedure, shortened: as §2
SN12C = experiment: Antitumor activity against human SN12C cells; settings: for TGI: read-out: pTGI (converted); procedure, shortened: as §1

## O=c1[nH]c2cc(Cl)c(Cl)cc2n2cc3ccccc3c12
MDA-MB-435
  GI50: 17 µM
  LC50 (50% net cell death): 55 µM
  TGI: 30.2 µM
NCI-H226
  GI50: 18.6 µM
  LC50 (50% net cell kill): 69.2 µM
  TGI: 35.5 µM
SF-539
  GI50: 19.1 µM
  LC50 (50% net cell kill): 81.3 µM
  TGI: 39.8 µM
UACC-257
  GI50: 20.4 µM
  LC50: > 100 µM
  TGI: 49 µM
IGROV-1
  GI50: 17.4 µM
  CC50: 56.2 µM
  TGI: 30.9 µM
SNB-19
  GI50: 21.9 µM
  CC50: > 100 µM
  TGI: 56.2 µM
MCF7
  GI50: 7.6 µM
OVCAR-5
  GI50: 17 µM
  LC50 (50% net cell death): 55 µM
  TGI: 30.9 µM
CCRF-CEM [1]
  GI50: 21.9 µM
  LC50: > 100 µM
  TGI: 49 µM
MOLT-4
  GI50: 18.6 µM
  LC50: 72.4 µM
  TGI: 37.2 µM
DU-145
  GI50: 31.6 µM
DU-145; Homo sapiens, DU-145
  GI50: 17.8 µM
  CC50: 56.2 µM
COLO 205
  GI50: 29.5 µM
  LC50: > 100 µM
  TGI: 39.8 µM
SK-MEL-28
  GI50: 33.1 µM
  CC50: > 100 µM
  TGI: > 100 µM
[2]
  GI50: 13.5 µM
  LC50 (50% net cell death): 55 µM
  TGI: 26.9 µM
HCC 2998
  GI50: 0.813 µM
  LC50: 43.7 µM
  TGI: 18.6 µM
SK-MEL-5
  GI50: 20 µM
  LC50: 87.1 µM
  TGI: 41.7 µM
SNB-75
  GI50: 21.4 µM
  LC50: > 100 µM
  TGI: 53.7 µM
HOP-92
  GI50: 18.2 µM
  LC50: 66.1 µM
  TGI: 34.7 µM
CCRF-CEM [3]
  RatioGI50: 0.86
OVCAR-3
  GI50: 18.6 µM
  LC50 (50% net cell death): 57.5 µM
  TGI: 32.4 µM
NCI-H460 [4]
  GI50: 18.6 µM
  CC50: 57.5 µM
  TGI: 33.1 µM
Malme-3M
  GI50: 17 µM
  CC50: 63.1 µM
  TGI: 32.4 µM
NCI-H460 [5]
  Activity: 0%
CCRF-CEM [6]
  GI50: 1.9 µM
SN12C
  GI50: 15.8 µM
  LC50: 55 µM
  TGI: 29.5 µM

## Cc1cc2[nH]c(=O)c3c4ccccc4cn3c2cc1C
MDA-MB-435
  GI50: 6.03 µM
  LC50 (50% net cell death): 50.1 µM
  TGI: 20 µM
NCI-H226
  GI50: 15.1 µM
  LC50 (50% net cell kill): 89.1 µM
  TGI: 36.3 µM
SF-539
  GI50: 11.2 µM
  LC50 (50% net cell kill): 64.6 µM
  TGI: 26.9 µM
UACC-257
  GI50: 20.4 µM
  LC50: 63.1 µM
  TGI: 35.5 µM
IGROV-1
  GI50: 12.3 µM
  CC50: 57.5 µM
  TGI: 26.9 µM
SNB-19
  GI50: 16.2 µM
  CC50: 83.2 µM
  TGI: 36.3 µM
MCF7
  GI50: 9.2 µM
OVCAR-5
  GI50: 13.8 µM
  LC50 (50% net cell death): 55 µM
  TGI: 27.5 µM
CCRF-CEM [1]
  GI50: 10 µM
  LC50: 97.7 µM
  TGI: 30.9 µM
MOLT-4
  GI50: 5.62 µM
  LC50: 70.8 µM
  TGI: 19.5 µM
DU-145
  GI50: 13.8 µM and 30.2 µM
DU-145; Homo sapiens, DU-145
  CC50: 64.6 µM
COLO 205
  GI50: 15.1 µM
  LC50: > 100 µM
  TGI: > 100 µM
SK-MEL-28
  GI50: 14.8 µM
  CC50: 83.2 µM
  TGI: 35.5 µM
[2]
  GI50: 16.6 µM
  LC50 (50% net cell death): 55 µM
  TGI: 30.2 µM
HCC 2998
  GI50: 4.07 µM
  LC50: 50.1 µM
  TGI: 16.6 µM
SK-MEL-5
  GI50: 13.5 µM
  LC50: 64.6 µM
  TGI: 29.5 µM
SNB-75
  GI50: 15.5 µM
  LC50: 58.9 µM
  TGI: 30.2 µM
HOP-92
  GI50: 15.5 µM
  LC50: 58.9 µM
  TGI: 30.2 µM
CCRF-CEM [3]
  RatioGI50: 0.97
OVCAR-3
  GI50: 13.8 µM
  LC50 (50% net cell death): 57.5 µM
  TGI: 28.2 µM
NCI-H460 [4]
  GI50: 4.47 µM
  CC50: 63.1 µM
  TGI: 20.4 µM
Malme-3M
  GI50: 22.4 µM
  CC50: 63.1 µM
  TGI: 37.2 µM
NCI-H460 [5]
  Activity: 0%
CCRF-CEM [6]
  GI50: 15.1 µM
SN12C
  GI50: 6.03 µM
  LC50: 56.2 µM
  TGI: 20.4 µM
